Screens as filed in PubChem.
Hits are enriched below; roughly 1.8% of the tested compounds scored in any of these assays.
CHRM4 agonist = agonists of human muscarinic M4 receptor (CHRM4) | P08173 | CHO-K1 hM4/Gqi5, Fluo-8 calcium fluorescence; vehicle 0%, full acetylcholine response 100% | activation, % at 3 µM | 360,000 tested, 0.14% active;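 active means activation above the run mean over all test wells plus 3 SD, cut at about 32% in these data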;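 further: peak over basal fluorescence ratio per well then scaled between controls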
Target sequence (P08173 whole entry, looked up): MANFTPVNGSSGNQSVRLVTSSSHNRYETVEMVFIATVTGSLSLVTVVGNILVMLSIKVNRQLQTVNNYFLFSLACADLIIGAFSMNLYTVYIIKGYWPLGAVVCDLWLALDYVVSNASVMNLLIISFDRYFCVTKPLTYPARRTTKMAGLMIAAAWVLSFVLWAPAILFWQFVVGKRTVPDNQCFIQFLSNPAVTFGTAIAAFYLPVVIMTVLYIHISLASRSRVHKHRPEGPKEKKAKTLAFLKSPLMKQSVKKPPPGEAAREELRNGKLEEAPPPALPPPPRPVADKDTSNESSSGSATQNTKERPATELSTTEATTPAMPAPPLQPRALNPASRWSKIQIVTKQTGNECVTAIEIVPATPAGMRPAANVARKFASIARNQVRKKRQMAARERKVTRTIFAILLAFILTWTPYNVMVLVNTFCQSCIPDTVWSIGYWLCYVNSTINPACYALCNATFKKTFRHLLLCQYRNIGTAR
CHRM4 PAM = positive allosteric modulators of human muscarinic M4 receptor; P08173; CHO-K1 hM4/Gqi5, Fluo-8 calcium fluorescence, ACh EC20; 0% = ACh EC20, 100% = maximal ACh; activation, % at 3 µM; 360,000 tested, 0.4% active; AID 624126;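 active means activation above its plate's cutoff, the mean activation of sample wells plus 3 SD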
CHRM5 antagonist = antagonists of human muscarinic M5 receptor (CHRM5) | P08912 | 360,000 tested, 0.59% active | AID 624040 | CHO-hM5 cells, Fluo-8 calcium fluorescence, ACh EC80 | inhibition, % at 3 µM;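 active means inhibition above a per-plate cutoff, the mean of that plate's test compounds plus 3 SD, cut at about 27% in these data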
M5 PAM = positive allosteric modulators of human muscarinic M5 receptor | P08912 | activation, % at 3 µM | AID 624038 | CHO-K1 hM5, Fluo-8 calcium, ACh EC20 PAM; 0% = ACh EC20, 100% = ACh EC100 | 360,000 tested, 0.3% active;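 active means activation above the run cutoff, the mean activation of all test compounds plus 3 SD, cut at about 18% in these data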
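system = human M5 receptor in CHO-K1 cells | compound = one concentration, 3 µM final (nominal) | schedule = Post-acetylcholine fluorescence recording 140 s | signal = Fluo-8 calcium dye fluorescence, kinetic read | benchmarks = low control EC20 acetylcholine (0%), high control EC100 acetylcholine (100%) | repeats = singlicate, one well per test compound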
CHRM5 agonist = agonists of human muscarinic M5 receptor (CHRM5) | activation, % at 3 µM | 360,000 tested, 0.19% active | CHO-K1 hM5 cells, Fluo-8 calcium fluorescence; 0% DMSO wells, 100% maximal acetylcholine response | P08912;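 active means activation above the run's mean over test compounds plus 3 SD, cut at about 23% in these data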;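 further: signal is peak over basal fluorescence ratio across the kinetic read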
CHRM4 antagonist = blocks acetylcholine activation of human M4 receptor; CHO-hM4 cells, ACh EC80, Fluo-8 calcium fluorescence; inhibition, % at 3 µM; 360,000 tested, 0.73% active; AID 624125;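 active means inhibition above its plate's cutoff, the mean inhibition of sample wells plus 3 SD, cut at about 27% in these data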
Hits are given with their value; 0 = inactive.

SMILES	CHRM4 agonist	CHRM4 PAM	CHRM5 antagonist	M5 PAM	CHRM5 agonist	CHRM4 antagonist
CC(=O)Nc1ccc(OCCCN2CCC(C(O)(c3ccccc3)c3ccccc3)CC2)cc1	0	0	64	0	0	86
Cc1cc(C)nc(/N=C(\N)N(Cc2ccccc2)Cc2ccccc2)n1	0	0	92	0	0	39
COc1ccc(-c2cc(C(=O)Nc3cc(C)nn3-c3ccccc3)no2)cc1	0	18	0	0	0	0
C[C@H](NC(=O)c1ccccc1)C(=O)OCC(=O)Nc1ccc(Cl)cn1	0	0	0	0	0	0
CC1(C(=O)NNC(=O)c2cccc([N+](=O)[O-])c2)CC1Br (stereo unspecified)	0	16	0	0	0	0
Cn1nc(SCc2ccccc2)c(=O)[nH]c1=O	0	0	0	0	0	0
N#Cc1c(NC(=O)c2cccc(S(=O)(=O)Nc3ccc(C(=O)O)cc3)c2)sc2c1CCCC2	0	0	0	0	0	0
OC(c1ccccc1)(c1ccccc1)C1CCN(CCCOc2cccc(OC(F)(F)F)c2)CC1	0	0	0	0	0	32
Cc1ccc(C(=O)Sc2cccccc2=O)cc1	0	0	42	0	0	57
COCCn1c(SCC(=O)NNC(=O)c2cc(Cl)ccc2OC)nnc1-c1ccncc1	0	0	0	0	0	0
O=C(O)c1cc(S(=O)(=O)NCCOc2ccccc2)ccc1Cl	0	0	0	0	0	0
Cn1c(SCC(=O)NC2CCCC2)nnc1-c1ccncc1	0	0	0	0	0	0
c1ccc(NCCC2OCC3(CO2)COC(CCNc2ccccc2)OC3)cc1 (stereo unspecified)	0	0	29	0	0	0
CC(C)=CCN1CCN(Cc2cnc(-c3ccccc3)s2)CC1CCO (stereo unspecified)	0	0	0	0	0	0
COc1ccc2c(C)cc(=O)[nH]c2c1	0	23	0	40	0	0
O=c1c(-c2ccco2)[n+]([O-])c2ccccc2n1OCc1c(F)cccc1F	0	0	0	19	0	0
CCCn1nc(NS(=O)(=O)c2cccc3nonc23)c2cc3cccc(C)c3nc21	0	0	0	0	0	0
Nc1ccc(/C=C/C(=O)c2cccs2)cc1	0	0	0	0	33	0
CN(CC(=O)NC(=O)NC(C)(C)C)CC(=O)Nc1ccccc1Cl	0	0	0	0	0	0
Cc1ccc2c(c1)/C(=N/OS(=O)(=O)c1ccccc1)CCS2	0	0	0	0	0	0
CCn1c(=O)n(CC)c2cc(NC(=O)C(C)c3ccccc3)c(Br)cc21 (stereo unspecified)	0	0	0	0	0	0
Cc1ccc(NC(=O)Nc2ccccc2)cc1[N+](=O)[O-]	0	0	0	0	0	0
COCCN1CC(CNC(=O)c2cc(COc3ccccc3SC)on2)CC1=O (stereo unspecified)	0	0	0	0	0	0
CCc1c(C)nc2ncnn2c1NCCc1ccc(OC)c(OC)c1	0	0	0	0	0	0
O=C(COc1ccc2c(-c3ccccc3)cc(=O)oc2c1)N[C@H](Cc1c[nH]c2ccccc12)C(=O)O	0	0	0	0	0	0
SMILES	CHRM4 agonist	CHRM4 PAM	CHRM5 antagonist	M5 PAM	CHRM5 agonist	CHRM4 antagonist
COc1cc(C(=O)NCc2cccnc2)ccc1OCC(=O)Nc1cccc(C(F)(F)F)c1	0	0	0	0	0	0
Cc1ccc2c(c1)[C@H]1[C@H](CO2)[C@H](c2ccccc2)[C@]2(C)C(=O)Nc3ccccc3C(=O)N12	0	0	0	0	0	60
CCN1C(=O)/C(=C2\Sc3ccccc3N2CC)OC1=S	0	23	0	0	0	0
CC(C)CCOc1ccc(C(=O)NCC(c2ccco2)N(C)C)cc1 (stereo unspecified)	0	0	0	0	0	0
CC1CCCN(CC(=O)N2c3ccccc3Sc3ccccc32)C1 (stereo unspecified)	0	0	30	0	0	33
CS(=O)(=O)N(CC(=O)N1CCCC1)c1cccc(C(F)(F)F)c1	0	0	0	0	0	0
C[N+]1(CCC(=O)c2ccccc2)CCCCC1	0	0	0	0	0	0
O=C(CCCc1ccccc1)c1ccc2c(c1)OCCO2	0	31	0	0	0	0
O=C1C2CCCCC2C(=O)N1c1ccc(NC2CCN(Cc3ccccc3)CC2)c([N+](=O)[O-])c1 (stereo unspecified)	0	0	32	0	0	0
O=C1c2cccc3c(N4CCCCC4)ccc(c23)C(=O)N1c1cccc(O)c1	41	0	37	0	141	36
Cc1cc(C(=O)Nc2ccc(F)cc2C)n(-c2ccccc2)n1	0	0	0	0	0	0
NC(=O)C[N+]1(CC#CC(O)(c2ccccc2)c2ccccc2)CCCC1	0	0	34	0	0	33
CC(C)C[C@H]1CNC(=S)N1CC1CCN(CCCC2CCCC2)CC1	0	0	0	0	0	34
Cc1nn(CC(=O)Nc2ccc(C(=O)N3CCCCC3)cc2)c(=O)c2ccccc12	0	0	0	0	0	0
O=C(CN1CCOCCOCCOCC1)Nc1ccccc1	0	0	0	0	0	0
COc1ccc(CN2CCC2(C)C(=O)Nc2cccc(NS(C)(=O)=O)c2)c2ccccc12 (stereo unspecified)	0	0	0	0	0	0
COc1cccc(-c2cc(C(=O)N3CCN(c4ncccn4)CC3)c3ccccc3n2)c1	0	0	0	0	0	0
Cn1nc(C(=O)Nc2cccc(C(F)(F)F)c2)c2ccccc2c1=O	0	31	0	0	0	0
CCOc1ccc(CN2CCNC(=O)C2CC(=O)NC2CCOCC2)cc1 (stereo unspecified)	0	0	0	0	0	0
O=C(CN1CCCCCC1)N1c2ccccc2Sc2ccccc21	0	0	94	0	0	94
c1ccc(OCc2ccc(CCCN3CCOCC3)cc2)cc1	0	0	0	0	0	0
CN1CCC(OC2c3ccccc3CCc3ccccc32)CC1	0	0	99	0	0	99
O=C1CCCN1CCCNCC(=O)N1c2ccccc2Sc2ccccc21	0	0	35	0	0	52
CC#C[C@@H](CC)c1ccc2ccn(C)c2c1	0	0	27.1	0	0	0
COc1c(F)c(F)c(C(=O)Nc2c(C)cc(Br)cc2C)c(F)c1F	0	0	0	0	0	0
